Measured values reported in ChEMBL document CHEMBL4014306, “Pyrazolopyrimidines as Potent Stimulators for Transient Receptor Potential Canonical 3/6/7 Channels” (J Med Chem, 2017).
Activity calls are given as the source filed them. The rule behind the calls is not given here.

Legend:
[1] = target: T1, Transient receptor potential cation channel subfamily M member 5 (Homo sapiens) (UniProt Q9NZQ8); assay: Inhibition of human TRPM5 expressed in HEK293 cells assessed as decrease in carbachol-evoked membrane depolarization at 22 uM preincubated for 2 mins followed by carbachol addition measured for 2.5 mins by FLIPR membrane potential dye-based fluorescence assay relative to control; assay type: cell-based
T1 sequence (whole entry): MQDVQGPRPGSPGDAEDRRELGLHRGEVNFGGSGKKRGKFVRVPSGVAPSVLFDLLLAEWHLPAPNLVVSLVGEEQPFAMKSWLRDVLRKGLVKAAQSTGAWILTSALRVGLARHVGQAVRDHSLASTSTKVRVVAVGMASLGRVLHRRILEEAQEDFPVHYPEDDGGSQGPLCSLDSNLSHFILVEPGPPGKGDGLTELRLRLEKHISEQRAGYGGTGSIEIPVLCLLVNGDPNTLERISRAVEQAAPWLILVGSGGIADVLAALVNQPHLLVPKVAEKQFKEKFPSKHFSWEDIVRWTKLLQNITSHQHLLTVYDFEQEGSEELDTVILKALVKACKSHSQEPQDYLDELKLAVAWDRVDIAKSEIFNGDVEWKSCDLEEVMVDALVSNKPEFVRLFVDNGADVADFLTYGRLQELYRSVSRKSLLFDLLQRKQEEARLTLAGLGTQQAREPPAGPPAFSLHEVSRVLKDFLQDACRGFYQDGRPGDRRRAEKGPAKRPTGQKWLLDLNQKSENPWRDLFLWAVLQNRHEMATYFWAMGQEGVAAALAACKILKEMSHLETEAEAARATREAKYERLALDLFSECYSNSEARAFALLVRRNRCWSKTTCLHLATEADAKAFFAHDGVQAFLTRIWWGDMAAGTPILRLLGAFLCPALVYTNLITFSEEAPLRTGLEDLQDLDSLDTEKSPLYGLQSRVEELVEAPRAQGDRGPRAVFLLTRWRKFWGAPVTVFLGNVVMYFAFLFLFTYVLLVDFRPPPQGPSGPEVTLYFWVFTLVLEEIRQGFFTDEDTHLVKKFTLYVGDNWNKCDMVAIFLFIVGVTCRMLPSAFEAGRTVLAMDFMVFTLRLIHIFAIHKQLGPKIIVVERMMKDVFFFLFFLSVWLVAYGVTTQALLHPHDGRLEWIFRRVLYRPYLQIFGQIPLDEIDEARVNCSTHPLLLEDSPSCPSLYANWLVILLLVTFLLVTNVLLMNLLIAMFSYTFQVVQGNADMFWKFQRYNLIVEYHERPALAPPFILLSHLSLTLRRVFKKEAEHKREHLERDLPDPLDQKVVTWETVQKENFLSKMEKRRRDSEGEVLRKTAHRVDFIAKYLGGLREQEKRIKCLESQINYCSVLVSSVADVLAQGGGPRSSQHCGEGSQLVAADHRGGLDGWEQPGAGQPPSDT
Summary of the method: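 Same TRP panel as for the stimulation tests, with FMP dye for TRPC4 and M5 and Fluo8-AM for TRPA1, V1 and M8. Compound applied for 2 min before the channel agonist (TRPC4: 1 μM DAMGO). Inhibition of the agonist response measured on a FlexStation at 32 °C.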

[2] = target: T2, Short transient receptor potential channel 3 (Homo sapiens) (UniProt Q13507); assay: Agonist activity at human TRPC3 expressed in HEK293 cells assessed as induction of channel current at 10 uM measured for 2.5 mins in presence of 0.5 mM Ca2+ by whole cell patch-clamp method; assay type: cell-based
T2 sequence (whole entry): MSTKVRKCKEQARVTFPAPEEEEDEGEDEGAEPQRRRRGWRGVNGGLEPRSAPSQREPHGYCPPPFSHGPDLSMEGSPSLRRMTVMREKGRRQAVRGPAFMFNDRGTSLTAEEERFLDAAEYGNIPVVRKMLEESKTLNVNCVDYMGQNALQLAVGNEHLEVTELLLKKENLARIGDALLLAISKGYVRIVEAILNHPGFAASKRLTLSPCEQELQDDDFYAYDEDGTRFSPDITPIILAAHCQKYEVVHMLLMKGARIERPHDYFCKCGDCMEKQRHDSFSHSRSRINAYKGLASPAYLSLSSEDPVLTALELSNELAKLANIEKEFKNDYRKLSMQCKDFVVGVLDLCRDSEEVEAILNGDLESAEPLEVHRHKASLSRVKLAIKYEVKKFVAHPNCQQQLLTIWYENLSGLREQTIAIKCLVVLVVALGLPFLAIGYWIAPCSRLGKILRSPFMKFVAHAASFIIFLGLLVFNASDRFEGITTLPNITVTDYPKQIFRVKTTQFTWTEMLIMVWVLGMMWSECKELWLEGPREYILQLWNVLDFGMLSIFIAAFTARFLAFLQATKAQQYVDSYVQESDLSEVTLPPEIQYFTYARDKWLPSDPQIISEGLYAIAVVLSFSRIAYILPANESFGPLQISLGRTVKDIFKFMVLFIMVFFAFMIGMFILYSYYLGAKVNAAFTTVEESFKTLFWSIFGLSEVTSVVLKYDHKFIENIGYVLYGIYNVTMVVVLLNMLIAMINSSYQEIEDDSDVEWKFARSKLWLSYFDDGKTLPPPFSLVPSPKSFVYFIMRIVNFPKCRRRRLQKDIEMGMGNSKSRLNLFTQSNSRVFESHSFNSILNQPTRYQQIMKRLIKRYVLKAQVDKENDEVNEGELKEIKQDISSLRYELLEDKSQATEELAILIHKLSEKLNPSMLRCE
Summary of the method: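 Whole-cell recording of human TRPC3 HEK293 cells in bath with 0.5 mM Ca2+. Pipette had 400 nM free Ca2+ buffered by BAPTA. Ramps +100 to −100 mV every 1 s. Compound at 10 μM applied by perfusion; I–V compared against basal.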

Row | inhibition [1] [%] | Compound | Activity [2]
1 | < 20 | CCOC(=O)N1CCC(c2cc(O)n3nc(C)c(-c4ccc(C(F)(F)F)cc4)c3n2)CC1 | 
2 |  | CCOC(=O)N1CCC(c2cc(O)n3nc(C)c(-c4ccc(F)cc4)c3n2)CC1 | Active
